ChEMBL document CHEMBL4477203 (J Med Chem, 2016)
Numbered stars: 1 amine (or outer) side, 2 acyl side, 3 side chain; on linkers, the order of the positions; unused ones are H or OH. Bridge positions count the residues as written; N and C are the ends. Peptide text beside a SMILES is read from it. I, II: the chains in the order shown. Suberoyl = O=C(CCCCCCC(=O)[*:2])[*:1]

Experiments:
[1] = target: T1, Neuropeptide Y receptor type 4 (Homo sapiens, UniProt P50391); experiment: Agonist activity at human NPY Y4 receptor expressed in HEK293 cells co-expressing CRE-Luc gene assessed as inhibition of forskolin stimulated luciferase activity after 4.5 hrs by luminescence assay; assay type: functional, cell-based
T1 sequence (P50391 whole entry): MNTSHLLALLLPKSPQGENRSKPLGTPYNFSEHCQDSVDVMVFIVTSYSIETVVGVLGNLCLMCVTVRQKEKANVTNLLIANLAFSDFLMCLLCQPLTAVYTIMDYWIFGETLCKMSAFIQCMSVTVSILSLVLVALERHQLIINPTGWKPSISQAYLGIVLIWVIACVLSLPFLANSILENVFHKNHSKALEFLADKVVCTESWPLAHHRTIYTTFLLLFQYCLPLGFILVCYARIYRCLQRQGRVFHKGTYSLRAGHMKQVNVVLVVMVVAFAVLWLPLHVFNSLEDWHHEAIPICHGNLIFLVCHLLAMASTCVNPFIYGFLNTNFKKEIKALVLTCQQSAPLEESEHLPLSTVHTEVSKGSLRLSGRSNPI
Method in brief: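 HEK293 cells stably co-transfected with a CRE-controlled firefly luciferase reporter and hY4R, tested in phenol-red-free DMEM, pH 7.4. The maximal inhibition by PP was set to 0% activity (α = 1.0). Data are means ± SEM of at least 3 experiments in triplicate.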

[2] = target: T2, Neuropeptide Y receptor type 1 (Homo sapiens, UniProt P25929); experiment: Displacement of [3H]UR-MK136 from human NPY Y1 receptor expressed in human MCF7 cells by liquid scintillation counting; assay type: cell-based
T2 sequence (P25929 whole entry): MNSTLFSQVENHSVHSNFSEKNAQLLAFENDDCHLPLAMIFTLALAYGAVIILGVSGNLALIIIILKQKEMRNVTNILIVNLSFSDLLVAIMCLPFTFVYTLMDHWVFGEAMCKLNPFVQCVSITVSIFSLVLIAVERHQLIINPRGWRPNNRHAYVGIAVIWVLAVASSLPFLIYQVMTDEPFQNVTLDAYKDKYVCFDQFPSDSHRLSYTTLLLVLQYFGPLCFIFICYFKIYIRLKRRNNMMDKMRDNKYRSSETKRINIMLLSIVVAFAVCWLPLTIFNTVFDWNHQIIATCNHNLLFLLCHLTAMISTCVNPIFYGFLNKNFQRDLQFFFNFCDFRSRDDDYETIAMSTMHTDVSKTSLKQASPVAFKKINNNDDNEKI

[3] = target: T3, Neuropeptide Y receptor type 5 (Homo sapiens, UniProt Q15761); experiment: Displacement of [3H]propionyl-pNPY from human NPY Y5 receptor expressed in human HEC1b cells after 120 mins by liquid scintillation counting; assay type: cell-based
T3 sequence (Q15761 whole entry): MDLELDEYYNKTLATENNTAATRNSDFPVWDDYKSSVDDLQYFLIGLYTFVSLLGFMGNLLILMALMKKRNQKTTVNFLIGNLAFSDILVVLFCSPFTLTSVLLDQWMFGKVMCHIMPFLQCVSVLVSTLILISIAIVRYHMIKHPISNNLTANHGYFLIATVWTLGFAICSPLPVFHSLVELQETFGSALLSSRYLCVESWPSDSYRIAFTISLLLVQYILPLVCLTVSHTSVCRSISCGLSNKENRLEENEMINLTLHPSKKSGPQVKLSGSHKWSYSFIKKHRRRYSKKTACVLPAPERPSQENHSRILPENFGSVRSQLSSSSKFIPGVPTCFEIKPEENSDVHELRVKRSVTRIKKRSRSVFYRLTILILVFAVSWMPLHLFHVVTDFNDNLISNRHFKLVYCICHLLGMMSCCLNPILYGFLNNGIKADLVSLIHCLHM
Method in brief: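 Adherent HEC-1B-hY5 cells in buffer II with 1% BSA and 0.1 mg/mL bacitracin at 22 °C. […] Incubation was 120 min, followed by ice-cold washes, lysis and scintillation counting.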

[4] = target: T1, Neuropeptide Y receptor type 4; experiment: Intrinsic activity at human NPY Y4 receptor expressed in CHO cells co-expressing Gqi5-mtAEQ assessed as induction of calcium mobilization by aequorin luminescence assay relative to pancreatic polypeptide; assay type: functional, cell-based
Method in brief: (§1)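 Luminescence was integrated as area under the curve and normalized to the response to 1 µM PP. Data are means ± SEM of at least 3 independent experiments, each run in triplicate.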

[5] = target: T1, Neuropeptide Y receptor type 4; experiment: Agonist activity at human NPY Y4 receptor expressed in CHO cells co-expressing Gqi5-mtAEQ assessed as induction of calcium mobilization by aequorin luminescence assay; assay type: functional, cell-based; method in brief: as §1
[6] = target: T1, Neuropeptide Y receptor type 4; experiment: Displacement of [3H](2R,7R)-10 from human NPY Y4 receptor expressed in CHO cells co-expressing Gqi5-mtAEQ after 90 mins in presence of sodium-free HEPES buffer by liquid scintillation counting; assay type: cell-based
[7] = target: T4, Neuropeptide Y receptor type 2 (Homo sapiens, UniProt P49146); experiment: Displacement of [3H]propionyl-pNPY from human NPY Y2 receptor expressed in CHO cells co-expressing Gqi5-mtAEQ after 90 mins by liquid scintillation counting; assay type: cell-based
T4 sequence (P49146 whole entry): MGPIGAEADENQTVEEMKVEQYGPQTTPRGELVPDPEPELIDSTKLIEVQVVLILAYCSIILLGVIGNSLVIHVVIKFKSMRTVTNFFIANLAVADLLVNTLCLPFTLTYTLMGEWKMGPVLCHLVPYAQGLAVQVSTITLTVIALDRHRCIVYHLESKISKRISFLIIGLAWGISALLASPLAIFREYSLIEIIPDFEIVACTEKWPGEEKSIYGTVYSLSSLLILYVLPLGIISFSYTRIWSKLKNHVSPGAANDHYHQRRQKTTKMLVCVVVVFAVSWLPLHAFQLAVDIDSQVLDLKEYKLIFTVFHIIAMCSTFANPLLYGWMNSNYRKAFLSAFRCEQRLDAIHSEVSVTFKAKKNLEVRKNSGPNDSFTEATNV
Method in brief: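 Adherent CHO-hY2R-Gqi5-mtAEQ cells in buffer I with 1% BSA and 0.1 mg/mL bacitracin at 22 °C. […] Incubation was 90 min, followed by two ice-cold washes, lysis and scintillation counting.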

[8] = target: T1, Neuropeptide Y receptor type 4; experiment: Intrinsic activity at human NPY Y4 receptor expressed in HEK293 cells co-expressing CRE-Luc gene assessed as inhibition of forskolin stimulated luciferase activity after 4.5 hrs by luminescence assay relative to pancreatic polypeptide; assay type: functional, cell-based
Method in brief: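 HEK293 cells stably co-transfected with a CRE-controlled firefly luciferase reporter and hY4R, tested in phenol-red-free DMEM, pH 7.4. […] The maximal inhibition by PP was set to 0% activity (α = 1.0). Data are means ± SEM of at least 3 experiments in triplicate.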

[9] = target: T1, Neuropeptide Y receptor type 4; experiment: Displacement of [3H]18 from human NPY Y4 receptor expressed in CHO cells co-expressing Gqi5-mtAEQ after 90 mins by liquid scintillation counting; assay type: cell-based; settings: cho
[10] = target: T1, Neuropeptide Y receptor type 4; experiment: Displacement of [3H](2R,7R)-10 from human NPY Y4 receptor expressed in CHO cells co-expressing Gqi5-mtAEQ after 90 mins in presence of L-15 medium by liquid scintillation counting; assay type: cell-based

Row | SMILES | EC50 [1] [nM] | Ki [2] [nM] | Ki [3] [nM] | Intrinsic activity [4] | EC50 [5] [nM] | Ki [6] [nM] | Ki [7] [nM] | Intrinsic activity [8] | EC50 ([1]; hek293) [nM] | Ki [9] [nM] | EC50 ([5]; cho) [nM] | Ki ([6]; cho) [nM] | Ki [10] [nM] | Ki ([2]; mcf7) [nM] | Ki ([7]; cho) [nM]
1 | CC(C)C[C@H](NC(=O)[C@H](CCCNC(=N)N)NC(=O)[C@H](Cc1ccc(O)cc1)NC(=O)CCCCCCC(=O)N[C@@H](Cc1ccc(O)cc1)C(=O)N[C@@H](CCCNC(=N)N)C(=O)N[C@@H](CC(C)C)C(=O)N[C@@H](CCCNC(=N)N)C(=O)N[C@@H](Cc1ccc(O)cc1)C(N)=O)C(=O)N[C@@H](CCCNC(=N)N)C(=O)N[C@@H](Cc1ccc(O)cc1)C(N)=O (I: YRLRY-NH2 / II: YRLRY-NH2; linker I:N-II:N via Suberoyl) | 86 | 720 | 280 | 0.73 | 49 | 3.5 | 1700 | 0.93 | – | – | – | – | – | – | –
2 | CC[C@H](C)[C@H](N)C(=O)N[C@H]1CCC(=O)NC[C@@H](C(=O)N[C@@H](Cc2ccc(O)cc2)C(=O)N[C@@H](CCCN=C(N)N)C(=O)N[C@@H](CC(C)C)C(=O)N[C@@H](CCCN=C(N)N)C(=O)N[C@@H](Cc2ccc(O)cc2)C(N)=O)NC(=O)[C@@H]2CCCN2C(=O)[C@@H](NC(=O)[C@@H](N)[C@@H](C)CC)CCC(=O)NC[C@@H](C(=O)N[C@@H](Cc2ccc(O)cc2)C(=O)N[C@@H](CCCN=C(N)N)C(=O)N[C@@H](CC(C)C)C(=O)N[C@@H](CCCN=C(N)N)C(=O)N[C@@H](Cc2ccc(O)cc2)C(N)=O)NC(=O)[C@@H]2CCCN2C1=O | – | – | – | – | – | – | – | – | 5.5 | 1.3 | 8.5 | 1.6 | – | – | –
3 | CC(C)C[C@H](NC(=O)[C@H](CCCNC(=N)N)NC(=O)[C@H](Cc1ccc(O)cc1)NC(=O)CCCCCCC(=O)N[C@@H](Cc1ccc(O)cc1)C(=O)N[C@@H](CCCNC(=N)N)C(=O)N[C@@H](CC(C)C)C(=O)N[C@@H](CCCNC(=N)N)C(=O)N[C@@H](Cc1ccc(O)cc1)C(N)=O)C(=O)N[C@@H](C)C(=O)N[C@@H](Cc1ccc(O)cc1)C(N)=O (I: YRLAY-NH2 / II: YRLRY-NH2; linker I:N-II:N via Suberoyl) | 150 | 1600 | 460 | 0.85 | 310 | 11 | > 3000 | 0.99 | – | – | – | – | – | – | –
4 | CC(C)C[C@H](NC(=O)[C@H](CCCNC(=N)N)NC(=O)[C@H](Cc1ccc(O)cc1)NC(=O)[C@@H](N)CCCC[C@H](N)C(=O)N[C@@H](Cc1ccc(O)cc1)C(=O)N[C@@H](CCCNC(=N)N)C(=O)N[C@@H](CC(C)C)C(=O)N[C@@H](CCCNC(=N)N)C(=O)N[C@@H](Cc1ccc(O)cc1)C(N)=O)C(=O)N[C@@H](CCCNC(=N)N)C(=O)N[C@@H](Cc1ccc(O)cc1)C(N)=O | 19 | 930 | 2100 | 0.78 | 18 | 2.3 | 950 | 1.07 | – | – | – | – | 17 | – | –
5 | CC(C)C[C@H](NC(=O)[C@H](C)NC(=O)[C@H](Cc1ccc(O)cc1)NC(=O)CCCCCCC(=O)N[C@@H](Cc1ccc(O)cc1)C(=O)N[C@@H](C)C(=O)N[C@@H](CC(C)C)C(=O)N[C@@H](CCCNC(=N)N)C(=O)N[C@@H](Cc1ccc(O)cc1)C(N)=O)C(=O)N[C@@H](CCCNC(=N)N)C(=O)N[C@@H](Cc1ccc(O)cc1)C(N)=O (I: YALRY-NH2 / II: YALRY-NH2; linker I:N-II:N via Suberoyl) | > 3000 | > 3000 | 550 | – | > 3000 | > 3000 | > 10000 | – | – | – | – | – | – | – | –
6 | CCC(=O)N[C@H](CCCC[C@@H](N)C(=O)N[C@H](Cc1ccc(O)cc1)C(=O)N[C@H](CCCNC(=N)N)C(=O)N[C@H](CC(C)C)C(=O)N[C@H](CCCNC(=N)N)C(=O)N[C@H](Cc1ccc(O)cc1)C(N)=O)C(=O)N[C@@H](Cc1ccc(O)cc1)C(=O)N[C@@H](CCCNC(=N)N)C(=O)N[C@@H](CC(C)C)C(=O)N[C@@H](CCCNC(=N)N)C(=O)N[C@@H](Cc1ccc(O)cc1)C(N)=O | – | – | 400 | 0.7 | – | – | – | 0.98 | 27 | – | 59 | 2.8 | – | 290 | 750
7 | CC(C)C[C@H](NC(=O)[C@H](CCCNC(=N)N)NC(=O)[C@H](Cc1ccc(O)cc1)NC(=O)CCCCCCC(=O)N[C@@H](Cc1ccc(O)cc1)C(=O)N[C@@H](CCCNC(=N)N)C(=O)N[C@@H](CC(C)C)C(=O)N[C@@H](C)C(=O)N[C@@H](Cc1ccc(O)cc1)C(N)=O)C(=O)N[C@@H](C)C(=O)N[C@@H](Cc1ccc(O)cc1)C(N)=O (I: YRLAY-NH2 / II: YRLAY-NH2; linker I:N-II:N via Suberoyl) | > 3000 | > 10000 | > 10000 | – | – | > 3000 | > 10000 | – | – | – | – | – | – | – | –
8 | CC(C)C[C@H](NC(=O)[C@H](CCCNC(=N)N)NC(=O)[C@H](Cc1ccc(O)cc1)NC(=O)C(N)CCCCC(N)C(=O)N[C@@H](Cc1ccc(O)cc1)C(=O)N[C@@H](CCCNC(=N)N)C(=O)N[C@@H](CC(C)C)C(=O)N[C@@H](CCCNC(=N)N)C(=O)N[C@@H](Cc1ccc(O)cc1)C(N)=O)C(=O)N[C@@H](CCCNC(=N)N)C(=O)N[C@@H](Cc1ccc(O)cc1)C(N)=O (some centres undefined) | – | – | – | – | – | 1.06 | – | – | – | – | – | – | – | – | –
9 | CC[C@H](C)[C@H](N)C(=O)N[C@H]1CCC(=O)NC[C@@H](C(=O)N[C@@H](Cc2ccc(O)cc2)C(=O)N[C@@H](CCCN=C(N)N)C(=O)N[C@@H](CC(C)C)C(=O)N[C@@H](CCCN=C(N)N)C(=O)N[C@@H](Cc2ccc(O)cc2)C(N)=O)NC(=O)[C@@H]2CCCN2C(=O)[C@H](NC(=O)[C@@H](N)[C@@H](C)CC)CCC(=O)NC[C@H](C(=O)N[C@@H](Cc2ccc(O)cc2)C(=O)N[C@@H](CCCN=C(N)N)C(=O)N[C@@H](CC(C)C)C(=O)N[C@@H](CCCN=C(N)N)C(=O)N[C@@H](Cc2ccc(O)cc2)C(N)=O)NC(=O)[C@@H]2CCCN2C1=O | – | – | – | 0.62 | – | – | – | 1.01 | – | – | – | – | – | – | –
10 | CC(C)C[C@H](NC(=O)[C@H](C)NC(=O)[C@H](Cc1ccc(O)cc1)NC(=O)CCCCCCC(=O)N[C@@H](Cc1ccc(O)cc1)C(=O)N[C@@H](CCCNC(=N)N)C(=O)N[C@@H](CC(C)C)C(=O)N[C@@H](CCCNC(=N)N)C(=O)N[C@@H](Cc1ccc(O)cc1)C(N)=O)C(=O)N[C@@H](CCCNC(=N)N)C(=O)N[C@@H](Cc1ccc(O)cc1)C(N)=O (I: YALRY-NH2 / II: YRLRY-NH2; linker I:N-II:N via Suberoyl) | 160 | 1400 | 220 | 0.85 | 290 | 12 | > 3000 | 0.98 | – | – | – | – | – | – | –
